Data: ChEMBL document CHEMBL1121802, “Imine analogues of tricyclic antidepressants” (1981)

Legend:
Format in all cases: functional
Mus musculus [1] = experiment: Effect on pupil dilation was measured in mice upon oral administration
Procedure, shortened: (§1)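 Observed at 0.5, 2, 5 and 24 h for ataxia (abnormal gait/imprecise movement), pupil diameter (dissecting microscope, 20×, micrometer), excitement (spontaneous running/jumping) and electroshock protection (corneal electrodes at 2 and 5 h). ED50 by Thompson method.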

Mus musculus [2] = experiment: Compound was tested for antidepressant activity by determining the decreased exploratory activity in mice upon oral administration; 12-32
Procedure, shortened: (§2)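 Mice given test drug orally; 30 min later challenged with tetrabenazine (methanesulfonate) 32 mg/kg ip in 0.05 M KCl pH 2.0. Scored 1 h after test drug for exploratory activity and ptosis; ptosis antagonism = lid closure <50% in both eyes exactly 2 s after placing mouse facing observer. ED50 calculated by Thompson method.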

Mus musculus [3] = experiment: The effect on 24-hour mortality in mice following oral administration
Mus musculus [4] = experiment: The effect on ataxia in mice following oral administration; procedure, shortened: as §1
Mus musculus [5] = experiment: Compound was tested for antidepressant activity by determining the reversal of tetrabenazine-induced ptosis upon oral administration; 7-22; procedure, shortened: as §2
Mus musculus [6] = experiment: The effect on electroshock protection in mice following oral administration; procedure, shortened: as §1
Mus musculus [7] = experiment: The effect on excitement was measured in mice following oral administration; procedure, shortened: as §1
Mus musculus [8] = experiment: Compound was tested for antidepressant activity by determining the decreased exploratory activity in mice upon oral administration; 6.0-12.0; procedure, shortened: as §2
Mus musculus [9] = experiment: Compound was tested for antidepressant activity by determining the reversal of tetrabenazine-induced ptosis upon oral administration; 0.7-1.9; procedure, shortened: as §2
Mus musculus [10] = experiment: Antidepressant activity by determining the reversal of tetrabenazine-induced ptosis upon oral administration; procedure, shortened: as §2
Mus musculus [11] = experiment: Compound was tested for antidepressant activity by determining the decreased exploratory activity in mice upon oral administration; 34-158; procedure, shortened: as §2
Mus musculus [12] = experiment: The effect on excitement was measured in mice upon ip administration
Mus musculus [13] = experiment: Antidepressant activity by determining the decreased exploratory activity in mice upon oral administration; procedure, shortened: as §2
Mus musculus [14] = experiment: The effect on 24-hour mortality was measured in mice upon ip administration
Mus musculus [15] = experiment: The effect on electroshock protection was measured in mice upon ip administration
Mus musculus [16] = experiment: The effect on ataxia was measured in mice upon ip administration
Mus musculus [17] = experiment: Compound was tested for antidepressant activity by determining the reversal of tetrabenazine-induced ptosis upon oral administration; 27-60; procedure, shortened: as §2
Mus musculus [18] = experiment: Compound was tested for antidepressant activity by determining the reversal of tetrabenazine-induced ptosis upon oral administration; 84-110; procedure, shortened: as §2
Mus musculus [19] = experiment: Compound was tested for antidepressant activity by determining the decreased exploratory activity in mice upon oral administration; procedure, shortened: as §2
Mus musculus [20] = experiment: Compound was tested for antidepressant activity by determining the reversal of tetrabenazine-induced ptosis upon oral administration; 22-53; procedure, shortened: as §2
Mus musculus [21] = experiment: Compound was tested for antidepressant activity by determining the reversal of tetrabenazine-induced ptosis upon oral administration; 3.0-12.0; procedure, shortened: as §2
Mus musculus [22] = experiment: Compound was tested for antidepressant activity by determining the reversal of tetrabenazine-induced ptosis upon oral administration; 1.3-2.7; procedure, shortened: as §2
Mus musculus [23] = experiment: Compound was tested for antidepressant activity by determining the decreased exploratory activity in mice upon oral administration; 4.7-17; procedure, shortened: as §2
Mus musculus [24] = experiment: Compound was tested for antidepressant activity by determining the reversal of tetrabenazine-induced ptosis upon oral administration; 0.5-0.9; procedure, shortened: as §2
Mus musculus [25] = experiment: Compound was tested its antidepressant activity by determining the decreased exploratory activity in mice upon oral administration; 1.1-2.1; procedure, shortened: as §2
Mus musculus [26] = experiment: Compound was tested for its antidepressant activity by determining the decreased exploratory activity in mice upon oral administration; 8.1-15.4; procedure, shortened: as §2
Mus musculus [27] = experiment: Compound was tested for antidepressant activity by determining the reversal of tetrabenazine-induced ptosis upon oral administration; 1.1-1.8
Mus musculus [28] = experiment: Compound was tested for antidepressant activity by determining the decreased exploratory activity in mice upon oral administration; 2.7-4.6

Structure (SMILES)	ED50 (Mus musculus [1])	ED50 (Mus musculus [3])	ED50 (Mus musculus [4])	ED50 (Mus musculus [6])	ED50 (Mus musculus [7])	also measured
CN(C)CC/N=C1\c2ccccc2CNc2ccccc21	36 mg/kg	300 mg/kg	36 mg/kg	> 324 mg/kg	> 324 mg/kg	ED50 (Mus musculus [2]): 20 mg/kg; ED50 (Mus musculus [5]): 12 mg/kg
CCNCCN=C1c2ccccc2C2CC2c2ccccc21 (centres undefined)	36 mg/kg	200 mg/kg	36 mg/kg	> 324 mg/kg	> 324 mg/kg	ED50 (Mus musculus [8]): 8.4 mg/kg; ED50 (Mus musculus [9]): 1.1 mg/kg
CN(C)CCN=c1c2ccccc2oc2ccccc12	> 324 mg/kg	300 mg/kg	60 mg/kg	> 324 mg/kg	60 mg/kg	ED50 (Mus musculus [10]): > 125 mg/kg; ED50 (Mus musculus [11]): 73 mg/kg
c1ccc2c(c1)CCc1ccccc1C2=NCCN1CCOCC1	100 mg/kg					ED50 (Mus musculus [12]): > 324 mg/kg; ED50 (Mus musculus [13]): > 125 mg/kg; ED50 (Mus musculus [14]): 300 mg/kg; ED50 (Mus musculus [15]): 300 mg/kg; ED50 (Mus musculus [10]): > 125 mg/kg; ED50 (Mus musculus [16]): 200 mg/kg
CN(C)CC/N=C1\c2ccccc2CS(=O)(=O)c2ccccc21	36 mg/kg	> 324 mg/kg	200 mg/kg	> 324 mg/kg	200 mg/kg	ED50 (Mus musculus [13]): > 125 mg/kg; ED50 (Mus musculus [17]): 40 mg/kg
CN(C)CCCN=c1c2ccccc2sc2ccccc12	60 mg/kg	200 mg/kg	60 mg/kg	> 324 mg/kg	60 mg/kg	ED50 (Mus musculus [18]): 96 mg/kg; ED50 (Mus musculus [19]): 125 mg/kg
c1ccc2c(c1)C(=NCCN1CCCCC1)c1ccccc1C1CC21 (centres undefined)	> 324 mg/kg	200 mg/kg	12 mg/kg	> 324 mg/kg	> 324 mg/kg	ED50 (Mus musculus [13]): > 125 mg/kg; ED50 (Mus musculus [20]): 34 mg/kg
CN(C)CC/N=C1\c2ccccc2COc2ccccc21	20 mg/kg	200 mg/kg	36 mg/kg	60 mg/kg	> 324 mg/kg	ED50 (Mus musculus [21]): 6 mg/kg; ED50 (Mus musculus [19]): 33 mg/kg
CN(C)CCN=C1c2ccccc2CCc2ccccc21	20 mg/kg	100 mg/kg	20 mg/kg	36 mg/kg	> 324 mg/kg	ED50 (Mus musculus [22]): 1.9 mg/kg; ED50 (Mus musculus [23]): 9 mg/kg
NCCN=C1c2ccccc2C2CC2c2ccccc21 (centres undefined)	100 mg/kg	200 mg/kg	60 mg/kg	100 mg/kg	> 324 mg/kg	ED50 (Mus musculus [24]): 0.7 mg/kg; ED50 (Mus musculus [25]): 1.5 mg/kg
CN(C)CC/N=C1\c2ccccc2CCc2ccc(Cl)cc21 (mixture of isomers)	36 mg/kg	100 mg/kg	20 mg/kg	60 mg/kg	> 324 mg/kg	ED50 (Mus musculus [26]): 11.2 mg/kg; ED50 (Mus musculus [10]): 4.9 mg/kg
CN(C)CCC=C1c2ccccc2CCc2ccccc21 [AMITRIPTYLINE]	23 mg/kg	190 mg/kg	14 mg/kg	43 mg/kg	> 324 mg/kg	ED50 (Mus musculus [27]): 1.4 mg/kg; ED50 (Mus musculus [28]): 3.5 mg/kg
